The record followed here is ChEMBL document CHEMBL1944534, “New heterocyclic compounds from 1,2,4-triazole and 1,3,4-thiadiazole class bearing diphenylsulfone moieties. Synthesis, characterization and antimicrobial activity evaluation” (2012).

≈ marks a conversion by molar mass, not a printed value.

One test deals with Staphylococcus aureus. In words: Antibacterial activity against Staphylococcus aureus ATCC 25923 after 20 hrs by broth microdilution method. The class given is functional. As to conditions: ATCC 25923, 20 h. In short, it runs like this:
(§1)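 MIC by two-fold dilution series (1/2 to 1/1024) of a 2048 µg/mL DMSO stock in cation-adjusted Müller-Hinton broth. Inoculum from colonies of 24 h Columbia blood agar culture, adjusted to 0.5 McFarland, diluted to 1 × 10^6 CFU/mL and added 1:1 to compound broth. Incubated 37 °C, 20 h. MIC is the lowest concentration with no turbidity or growth button, read by eye. Run in duplicate.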
Turning to `O=S(=O)(c1ccccc1)c1ccc(-c2nnc(Nc3ccc(OC(F)(F)F)cc3)s2)cc1`, it took 512 µg/mL (≈ 1070 µM) to inhibit growth (MIC).
Take `COc1cc(NC(=S)NNC(=O)c2ccc(S(=O)(=O)c3ccccc3)cc2)cc(OC)c1OC`: inhibition of growth (MIC) required 128 µg/mL (≈ 255 µM). This MIC is about 4-fold lower than that of the compound before.
Take `O=S(=O)(c1ccc(Br)cc1)c1ccc(-c2n[nH]c(=S)n2-c2ccc(OC(F)(F)F)cc2)cc1`: it took 512 µg/mL (≈ 920 µM) to inhibit growth (MIC).
Compound `COc1cc(Nc2nnc(-c3ccc(S(=O)(=O)c4ccccc4)cc3)s2)cc(OC)c1OC` registered an MIC of 512 µg/mL (≈ 1060 µM).
With `NCC[C@H](O)C(=O)N[C@@H]1C[C@H](N)[C@@H](O[C@H]2O[C@H](CN)[C@@H](O)[C@H](O)[C@H]2O)[C@H](O)[C@H]1O[C@H]1O[C@H](CO)[C@@H](O)[C@H](N)[C@H]1O` [AMIKACIN], inhibition of growth (MIC) required 2 µg/mL (≈ 3.42 µM). Compared with the last compound, the MIC is about 260-fold lower.
With `COc1cc(-n2c(-c3ccc(S(=O)(=O)c4ccccc4)cc3)n[nH]c2=S)cc(OC)c1OC`, the MIC was determined as 128 µg/mL (≈ 265 µM).
For the compound `COc1cc(NC(=S)NNC(=O)c2ccc(S(=O)(=O)c3ccc(Br)cc3)cc2)cc(OC)c1OC`, the lowest concentration to inhibit growth (MIC) was 128 µg/mL (≈ 221 µM).

In a further test the test system is Bacillus cereus. Kind of test: Antibacterial activity against Bacillus cereus ATCC 13061 after 20 hrs by broth microdilution method. Conditions: ATCC 13061, 20 h. The class given is functional. Summed up: as §1
A general note: Dilution methods test growth across graded concentrations, often in twofold steps.
In the case of `O=S(=O)(c1ccccc1)c1ccc(-c2nnc(Nc3ccc(OC(F)(F)F)cc3)s2)cc1`, the MIC turned out to be 32 µg/mL (≈ 67 µM).
For `COc1cc(NC(=S)NNC(=O)c2ccc(S(=O)(=O)c3ccccc3)cc2)cc(OC)c1OC`, the MIC stood at 16 µg/mL (≈ 31.9 µM).
The same measure, in the same setting: in the case of `O=S(=O)(c1ccc(Br)cc1)c1ccc(-c2n[nH]c(=S)n2-c2ccc(OC(F)(F)F)cc2)cc1` it was 32 µg/mL (≈ 57.5 µM); in that of `COc1cc(Nc2nnc(-c3ccc(S(=O)(=O)c4ccccc4)cc3)s2)cc(OC)c1OC`, 16 µg/mL (≈ 33.1 µM); in that of `COc1cc(-n2c(-c3ccc(S(=O)(=O)c4ccccc4)cc3)n[nH]c2=S)cc(OC)c1OC`, 16 µg/mL (≈ 33.1 µM).
In the case of `COc1cc(NC(=S)NNC(=O)c2ccc(S(=O)(=O)c3ccc(Br)cc3)cc2)cc(OC)c1OC`, the MIC was found to be 16 µg/mL (≈ 27.6 µM).

Another test relates to Escherichia coli. In words: Antibacterial activity against Escherichia coli ATCC 25922 after 20 hrs by broth microdilution method. The test is classed as functional. As to conditions: ATCC 25922, 20 h. Summed up: as §1
As for `O=S(=O)(c1ccccc1)c1ccc(-c2nnc(Nc3ccc(OC(F)(F)F)cc3)s2)cc1`, it took 128 µg/mL (≈ 268 µM) to inhibit growth (MIC).
Turning to `COc1cc(NC(=S)NNC(=O)c2ccc(S(=O)(=O)c3ccccc3)cc2)cc(OC)c1OC`, the MIC stood at 128 µg/mL (≈ 255 µM).
The same measure, in the same setting: in the case of `O=S(=O)(c1ccc(Br)cc1)c1ccc(-c2n[nH]c(=S)n2-c2ccc(OC(F)(F)F)cc2)cc1` it was 256 µg/mL (≈ 460 µM); in that of `COc1cc(Nc2nnc(-c3ccc(S(=O)(=O)c4ccccc4)cc3)s2)cc(OC)c1OC`, 128 µg/mL (≈ 265 µM).
The same measure, in the same setting: with `NCC[C@H](O)C(=O)N[C@@H]1C[C@H](N)[C@@H](O[C@H]2O[C@H](CN)[C@@H](O)[C@H](O)[C@H]2O)[C@H](O)[C@H]1O[C@H]1O[C@H](CO)[C@@H](O)[C@H](N)[C@H]1O` [AMIKACIN] the figure was 2 µg/mL (≈ 3.42 µM); with `COc1cc(-n2c(-c3ccc(S(=O)(=O)c4ccccc4)cc3)n[nH]c2=S)cc(OC)c1OC`, 128 µg/mL (≈ 265 µM); with `COc1cc(NC(=S)NNC(=O)c2ccc(S(=O)(=O)c3ccc(Br)cc3)cc2)cc(OC)c1OC`, 128 µg/mL (≈ 221 µM).

The next test relates to Enterobacter cloacae. In words: Antibacterial activity against Enterobacter cloacae ATCC 49141 after 20 hrs by broth microdilution method. The class given is functional. Conditions: ATCC 49141, 20 h. In short, it runs like this: as §1
Turning to `O=S(=O)(c1ccccc1)c1ccc(-c2nnc(Nc3ccc(OC(F)(F)F)cc3)s2)cc1`, the MIC is 128 µg/mL (≈ 268 µM).
Still for that read-out and setting: in the case of `COc1cc(NC(=S)NNC(=O)c2ccc(S(=O)(=O)c3ccccc3)cc2)cc(OC)c1OC` it was 128 µg/mL (≈ 255 µM).
On to `O=S(=O)(c1ccc(Br)cc1)c1ccc(-c2n[nH]c(=S)n2-c2ccc(OC(F)(F)F)cc2)cc1`, for which the MIC is 256 µg/mL (≈ 460 µM).
As to `COc1cc(Nc2nnc(-c3ccc(S(=O)(=O)c4ccccc4)cc3)s2)cc(OC)c1OC`, the MIC was 128 µg/mL (≈ 265 µM).
`COc1cc(-n2c(-c3ccc(S(=O)(=O)c4ccccc4)cc3)n[nH]c2=S)cc(OC)c1OC`: inhibition of growth (MIC) required 128 µg/mL (≈ 265 µM).
Consider `COc1cc(NC(=S)NNC(=O)c2ccc(S(=O)(=O)c3ccc(Br)cc3)cc2)cc(OC)c1OC`, for which the MIC turned out to be 128 µg/mL (≈ 221 µM).

For the next test, the system named is Acinetobacter baumannii. Kind of test: Antibacterial activity against Acinetobacter baumannii ATCC 19606 after 20 hrs by broth microdilution method. The class given is functional. Conditions: ATCC 19606 = CIP 70.34 = JCM 6841, 20 h. In short, it runs like this: as §1
In turn, `O=S(=O)(c1ccccc1)c1ccc(-c2nnc(Nc3ccc(OC(F)(F)F)cc3)s2)cc1` had an MIC of 32 µg/mL (≈ 67 µM).
Regarding `COc1cc(NC(=S)NNC(=O)c2ccc(S(=O)(=O)c3ccccc3)cc2)cc(OC)c1OC`, the MIC stood at 32 µg/mL (≈ 63.8 µM).
The same measure, in the same setting: with `O=S(=O)(c1ccc(Br)cc1)c1ccc(-c2n[nH]c(=S)n2-c2ccc(OC(F)(F)F)cc2)cc1` the figure was 32 µg/mL (≈ 57.5 µM); with `COc1cc(Nc2nnc(-c3ccc(S(=O)(=O)c4ccccc4)cc3)s2)cc(OC)c1OC`, 32 µg/mL (≈ 66.2 µM); with `COc1cc(-n2c(-c3ccc(S(=O)(=O)c4ccccc4)cc3)n[nH]c2=S)cc(OC)c1OC`, 32 µg/mL (≈ 66.2 µM).
`COc1cc(NC(=S)NNC(=O)c2ccc(S(=O)(=O)c3ccc(Br)cc3)cc2)cc(OC)c1OC`: it took 32 µg/mL (≈ 55.1 µM) to inhibit growth (MIC).

The next test concerns Pseudomonas aeruginosa. In words: Antibacterial activity against Pseudomonas aeruginosa ATCC 27853 after 20 hrs by broth microdilution method. Conditions: ATCC 27853, 20 h. The class given is functional. In short, it runs like this: as §1
For the compound `O=S(=O)(c1ccccc1)c1ccc(-c2nnc(Nc3ccc(OC(F)(F)F)cc3)s2)cc1`, it took 64 µg/mL (≈ 134 µM) to inhibit growth (MIC).
As for `COc1cc(NC(=S)NNC(=O)c2ccc(S(=O)(=O)c3ccccc3)cc2)cc(OC)c1OC`, the MIC was found to be 64 µg/mL (≈ 128 µM).
Turning to `O=S(=O)(c1ccc(Br)cc1)c1ccc(-c2n[nH]c(=S)n2-c2ccc(OC(F)(F)F)cc2)cc1`, inhibition of growth (MIC) required 64 µg/mL (≈ 115 µM).
On the same count and under the same terms, in the case of `COc1cc(Nc2nnc(-c3ccc(S(=O)(=O)c4ccccc4)cc3)s2)cc(OC)c1OC` it was 64 µg/mL (≈ 132 µM); in that of `NCC[C@H](O)C(=O)N[C@@H]1C[C@H](N)[C@@H](O[C@H]2O[C@H](CN)[C@@H](O)[C@H](O)[C@H]2O)[C@H](O)[C@H]1O[C@H]1O[C@H](CO)[C@@H](O)[C@H](N)[C@H]1O` [AMIKACIN], 2 µg/mL (≈ 3.42 µM).
On the same count and under the same terms, with `COc1cc(-n2c(-c3ccc(S(=O)(=O)c4ccccc4)cc3)n[nH]c2=S)cc(OC)c1OC` the figure was 64 µg/mL (≈ 132 µM); with `COc1cc(NC(=S)NNC(=O)c2ccc(S(=O)(=O)c3ccc(Br)cc3)cc2)cc(OC)c1OC`, 64 µg/mL (≈ 110 µM).

In another test the test system is Candida albicans. In words: Antifungal activity against Candida albicans ATCC 90028 after 24 hrs by broth microdilution method. The class given is functional. Conditions: ATCC 90028, 24 h. Summed up:
(§2)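 Two-fold dilutions (1/2 to 1/1024) of a 2048 µg/mL DMSO stock made in Sabouraud broth. Yeast inoculum from colonies of 24 h Sabouraud dextrose agar culture, 0.5 McFarland, diluted in sterile water to 10^5 CFU/mL and added in equal volume to broth. Incubated 37 °C, 24 h (C. albicans) or 48 h (C. parapsilosis). MIC read by eye as lowest concentration without turbidity or growth button. Run in duplicate.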
For the compound `O=S(=O)(c1ccccc1)c1ccc(-c2nnc(Nc3ccc(OC(F)(F)F)cc3)s2)cc1`, the MIC is 64 µg/mL (≈ 134 µM).
Compound `COc1cc(NC(=S)NNC(=O)c2ccc(S(=O)(=O)c3ccccc3)cc2)cc(OC)c1OC` displayed an MIC of 64 µg/mL (≈ 128 µM).
As for `O=S(=O)(c1ccc(Br)cc1)c1ccc(-c2n[nH]c(=S)n2-c2ccc(OC(F)(F)F)cc2)cc1`, the minimum inhibitory concentration (MIC) came to 128 µg/mL (≈ 230 µM).
`COc1cc(Nc2nnc(-c3ccc(S(=O)(=O)c4ccccc4)cc3)s2)cc(OC)c1OC` returned an MIC of 64 µg/mL (≈ 132 µM).
On the same count and under the same terms, with `COc1cc(-n2c(-c3ccc(S(=O)(=O)c4ccccc4)cc3)n[nH]c2=S)cc(OC)c1OC` the figure was 64 µg/mL (≈ 132 µM); with `COc1cc(NC(=S)NNC(=O)c2ccc(S(=O)(=O)c3ccc(Br)cc3)cc2)cc(OC)c1OC`, 64 µg/mL (≈ 110 µM).

The test system of a further test is Candida parapsilosis. In words: Antifungal activity against Candida parapsilosis ATCC 22019 after 48 hrs by broth microdilution method. The class given is functional. Conditions: Lodderomyces parapsilosis, ATCC 22019, 48 h. Summed up: as §2
Consider `O=S(=O)(c1ccccc1)c1ccc(-c2nnc(Nc3ccc(OC(F)(F)F)cc3)s2)cc1`, for which the MIC stood at 64 µg/mL (≈ 134 µM).
The compound `COc1cc(NC(=S)NNC(=O)c2ccc(S(=O)(=O)c3ccccc3)cc2)cc(OC)c1OC` came in with an MIC of 64 µg/mL (≈ 128 µM).
Consider `O=S(=O)(c1ccc(Br)cc1)c1ccc(-c2n[nH]c(=S)n2-c2ccc(OC(F)(F)F)cc2)cc1`, for which the lowest concentration to inhibit growth (MIC) was 64 µg/mL (≈ 115 µM).
As to `COc1cc(Nc2nnc(-c3ccc(S(=O)(=O)c4ccccc4)cc3)s2)cc(OC)c1OC`, inhibition of growth (MIC) required 64 µg/mL (≈ 132 µM).
In the case of `COc1cc(-n2c(-c3ccc(S(=O)(=O)c4ccccc4)cc3)n[nH]c2=S)cc(OC)c1OC`, the MIC was 32 µg/mL (≈ 66.2 µM).
On the same count and under the same terms, in the case of `COc1cc(NC(=S)NNC(=O)c2ccc(S(=O)(=O)c3ccc(Br)cc3)cc2)cc(OC)c1OC` it was 64 µg/mL (≈ 110 µM).

As usually defined, the MIC is the least concentration at which growth counts as inhibited.
